Measured values from ChEMBL document CHEMBL1122142, “Synthesis and antiinflammatory activity of hexahydrothiopyrano[4,3-c]pyrazoles and related analogues” (J Med Chem, 1982).

Experiments:
[1] = tested on: Cavia porcellus; assay: Tested in delayed hypersensitivity skin reaction (DHSR) after subcutaneous administration, activity reported as percent inhibition of erythema/induration of lesion; 4/0; format: functional
Outline: (§1)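 Male Hartley guinea pigs were sensitized with Mycobacterium tuberculosis in Freund's incomplete adjuvant, injected into each hind footpad and subcutaneously at the neck. After 3 weeks, 1.2 μg PPD was given intradermally. Compound in sesame oil was given sc, 3 animals per group, 30 min before and 5 h after PPD; screening dose 50 mg/kg.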

[2] = tested on: Mus musculus; assay: Mouse active Arthus (MAA) reaction activity was determined for an ip dose of 150 mg/kg in mouse; format: functional; conditions: route intraperitoneal
[3] = tested on: Mus musculus; assay: Carrageenan-induced edema was determined value for oral administration; format: functional; conditions: read-out: ID50 (the source's name)
Outline: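 Adult male Sprague-Dawley (CD) rats, 160–200 g. Single dose in 1% CMC given 2 h before footpad injection of 0.05 mL 1% carrageenin in pyrogen-free saline. Paws removed and weighed at 3 h, with the contralateral paw as control. ID50 is the dose giving 50% edema inhibition.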

[4] = tested on: Mus musculus; assay: Inhibition of Mouse Active Arthus reaction following 150 mg/Kg i.p.; 41-60% inhibition.; format: functional; conditions: Mus musculus, ip
[5] = tested on: Cavia porcellus; assay: Tested in delayed hypersensitivity skin reaction (DHSR) after subcutaneous administration, activity reported as percent inhibition of erythema/induration of lesion; 15/0; format: functional
[6] = tested on: Mus musculus; assay: Inhibition of Mouse active Arthus (MAA) reaction activity was determined for peroral dose of 300 mg/kg in mouse; 31-40%; format: functional; conditions: route oral
[7] = tested on: Mus musculus; assay: The compound was evaluated for the mouse active Arthus (MAA) reaction activity expressed as inhibitory dose after ip administration; format: functional; conditions: read-out: ID50 (the source's name)
Outline: (§2)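 CD-1 mice were sensitized ip with a 1:1 Freund's complete adjuvant emulsion containing BSA in saline, 5 weeks before challenge. Compound was suspended in 1% Na CMC in pyrogen-free saline and given as one ip or oral dose 1 h before skin challenge with BSA. Screening doses were 150 mg/kg ip and 300 mg/kg po, with some at 75 or 50 mg/kg ip. Lesions were excised 3.5 h after challenge and weighed against controls.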

[8] = tested on: Cavia porcellus; assay: Tested in delayed hypersensitivity skin reaction (DHSR) after subcutaneous administration, activity reported as percent inhibition of erythema/induration of lesion; 16/52; format: functional
[9] = tested on: Cavia porcellus; assay: Tested in delayed hypersensitivity skin reaction (DHSR) after subcutaneous administration, activity reported as percent inhibition of erythema/induration of lesion; 14/11; format: functional
[10] = tested on: Mus musculus; assay: Inhibition of Mouse active Arthus (MAA) reaction activity was determined for peroral dose of 300 mg/kg in mouse; format: functional; conditions: route oral
[11] = tested on: Cavia porcellus; assay: Tested in delayed hypersensitivity skin reaction (DHSR) after subcutaneous administration, activity reported as percent inhibition of erythema/induration of lesion; 5/18; format: functional; outline: as §1
[12] = species: Mus musculus; assay: Mouse active Arthus (MAA) reaction activity was determined for peroral dose of 300 mg in mouse; 21-30%; format: functional
[13] = tested on: Mus musculus; assay: The compound was evaluated for the mouse active Arthus (MAA) reaction activity for an ip screening dose of 75 mg/kg in mouse; 31-40%; format: functional; conditions: route intraperitoneal; outline: as §2
[14] = tested on: Cavia porcellus; assay: Tested in delayed hypersensitivity skin reaction (DHSR) after subcutaneous administration, activity reported as percent inhibition of erythema/induration of lesion; 10/8; format: functional
[15] = tested on: Mus musculus; assay: Inhibition of Mouse active Arthus (MAA) reaction activity was determined for an ip dose of 150 mg/kg in mouse; 21-30%; format: functional; conditions: route intraperitoneal
[16] = tested on: Mus musculus; assay: Inhibition of Mouse active Arthus (MAA) reaction activity was determined for peroral dose of 150 mg/kg in mouse; 21-30%; format: functional; conditions: route oral
[17] = tested on: Cavia porcellus; assay: Tested in delayed hypersensitivity skin reaction (DHSR) after subcutaneous administration, activity reported as percent inhibition of erythema/induration of lesion; 11/66; format: functional
[18] = Acute toxicity as LD50 value was determined in mice administered orally; format: organism-based; conditions: mouse, in vivo, po
[19] = Acute toxicity as LD50 value was determined in mice administered intraperitoneally; format: organism-based; conditions: mouse, in vivo, ip
[20] = Therapeutic ratio was determined for peroral administration; conditions: po; read-out: TR
[21] = Therapeutic ratio was determined for intraperitoneal administration; format: ADME; conditions: ip; read-out: TR
[22] = The acute toxicity as LD50 value was determined in mice for intraperitoneally administration; format: organism-based; conditions: mouse, in vivo, ip
[23] = tested on: Rattus norvegicus; assay: Adjuvant-induced arthritis was determined for a dose of 75 mg/kg intraperitoneal administration; conditions: ip
[24] = tested on: Mus musculus; assay: Mouse active Arthus (MAA) reaction activity was determined for an oral dose of 300 mg/kg administration in mouse; 21-30%; format: functional
[25] = tested on: Rattus norvegicus; assay: Adjuvant-induced arthritis was determined for a dose of 150 mg/kg administered orally; conditions: po
[26] = tested on: Cavia porcellus; assay: Delayed hypersensitivity skin reaction (DHSR) activity was determined after a dose of 50 mg/kg; 6/15
[27] = tested on: Rattus norvegicus; assay: Adjuvant-induced arthritis was determined for a dose of 75 mg/kg oral administration
[28] = tested on: Rattus norvegicus; assay: Adjuvant-induced arthritis was determined for a dose of 150 mg/kg administered intraperitoneally; conditions: ip
[29] = tested on: Mus musculus; assay: The compound was evaluated for the mouse active Arthus (MAA) reaction activity expressed as inhibitory dose after oral administration; format: functional; conditions: read-out: ID50 (the source's name); outline: as §2
[30] = tested on: Rattus norvegicus; assay: Carrageenan-induced edema was determined after intraperitoneal administration; conditions: ip, read-out: ID50 (the source's name)
[31] = tested on: Rattus norvegicus; assay: Carrageenan-induced edema was determined after oral administration of a dose of; conditions: read-out: ID50 (the source's name)

## C#CCN1N=C2/C(=C/c3ccccc3)CS(=O)(=O)CC2C1c1ccccc1 (stereo unspecified)
[1]
  Activity: 4
[2]
  inhibition in vivo at 150 mg/kg: < 20%

## COc1ccc2cc([C@H](C)C(=O)O)ccc2c1 [NAPROXEN]
[3]
  ED50: 411 mg/kg

## CN1N=C2/C(=C/c3cccc(C(F)(F)F)c3)CS(=O)(=O)CC2C1c1cccc(C(F)(F)F)c1 (stereo unspecified)
[1]
  Activity: 4
[4]
  inhibition in vivo at 150 mg/kg: 41%

## CC(C)(C)c1ccc(/C=C2\CS(=O)(=O)CC3C2=NN(CC2CC2)C3c2ccc(C(C)(C)C)cc2)cc1 (stereo unspecified)
[5]
  Activity: 15

## Cc1ccc(/C=C2\CSCC3C2=NN(CCCN2CCN(C)CC2)C3c2ccc(C)cc2)cc1.O=C(O)/C=C\C(=O)O (stereo unspecified)
[6]
  inhibition in vivo at 300 mg/kg: 31%
[4]
  inhibition in vivo at 150 mg/kg: 41%
[7]
  ED50: 58 mg/kg
[8]
  Activity: 16

## Cc1ccc(/C=C2\CS(=O)(=O)CC3C2=NN(CC(F)(F)F)C3c2ccc(C)cc2)cc1 (stereo unspecified)
[9]
  Activity: 14
[4]
  inhibition in vivo at 150 mg/kg: 41%
[10]
  inhibition in vivo at 300 mg/kg: < 20%

## CCCN1N=C2/C(=C/c3ccccc3)CN(C)CC2C1c1ccccc1 (stereo unspecified)
[4]
  inhibition in vivo at 150 mg/kg: 41%
[11]
  Activity: 5

## CCCn1nc(-c2ccc(Cl)cc2)c2c1/C(=C/c1ccc(Cl)cc1)CSC2
[4]
  inhibition in vivo at 150 mg/kg: 41%

## O=C(c1ccccc1)N1N=C2/C(=C/c3ccccc3)CS(=O)(=O)CC2C1c1ccccc1 (stereo unspecified)
[12]
  Inhibition: 21%
[2]
  inhibition in vivo at 150 mg/kg: > 60%

## COc1ccc(/C=C2\CS(=O)(=O)CC3C2=NN(CCCN2CCN(C)CC2)C3c2ccc(OC)cc2)cc1 (stereo unspecified)
[13]
  inhibition in vivo at 75 mg/kg: 31%
[14]
  Activity: 10

## CCCN1N=C2/C(=C/c3ccccc3)C[S+]([O-])CC2C1c1ccccc1 (single isomer, unassigned; isomer A)
[15]
  inhibition in vivo at 150 mg/kg: 21%

## CN1CCN(CCCN2N=C3/C(=C/c4ccccc4)CSCC3C2c2ccccc2)CC1 (stereo unspecified)
[4]
  inhibition in vivo at 150 mg/kg: 41%
[16]
  inhibition in vivo at 150 mg/kg: 21%
[17]
  Activity: 11

## COc1cc2c(c(OC)c1OC)-c1ccc(OC)c(=O)cc1[C@@H](NC(C)=O)CC2 [COLCHICINE]
[18]
  LD50: 13.5 mg/kg
[19]
  LD50: 3.5 mg/kg
[20]
  selectivity ratio: 1
[3]
  ED50: 13.2 mg/kg
[21]
  selectivity ratio: 1.5

## COc1ccc2c(c1)c(CC(=O)O)c(C)n2C(=O)c1ccc(Cl)cc1 [INDOMETHACIN]
[20]
  selectivity ratio: 0.04
[3]
  ED50: 517 mg/kg

## CC(=O)N1N=C2/C(=C/c3cccc(C(F)(F)F)c3)CS(=O)(=O)CC2C1c1cccc(C(F)(F)F)c1 (stereo unspecified)
[22]
  LD50: > 4000 mg/kg
[23]
  inhibition in vivo at 75 mg/kg: 22%
[24]
  inhibition in vivo at 300 mg/kg: 21%
[4]
  inhibition in vivo at 150 mg/kg: 41%
[25]
  inhibition in vivo at 150 mg/kg: 7%
[7]
  ED50: 112 mg/kg
[26]
  Activity: 6
[27]
  inhibition in vivo at 75 mg/kg: 0%
[18]
  LD50: > 7200 mg/kg
[19]
  LD50: > 3200 mg/kg
[28]
  inhibition in vivo at 150 mg/kg: 31%
[29]
  ED50: > 600 mg/kg
[30]
  ED50: > 150 mg/kg
[31]
  ED50: > 200 mg/kg
[21]
  selectivity ratio: 24
